Data reported in ChEMBL document CHEMBL4406821, “Novel dual inhibitors targeting CDK4 and VEGFR2 synergistically suppressed cancer progression and angiogenesis” (Eur J Med Chem, 2019).
Active and inactive are the calls of the source. No cut-off for these calls is given here.

Experiments:
[1] = target: Casein kinase I isoform gamma-3 (Homo sapiens) (UniProt Q9Y6M4); assay: Inhibition of recombinant human CK1gamma3 (1 to 330 residues) at 1 uM using KRRRALS(p)VAS as substrate incubated for 40 mins in presence of [gamma-33P]-ATP by scintillation counting method relative to control
How it was run: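 Tested at a single 1 uM in an outsourced commercial kinase-profiling panel, read as percent inhibition. Each value is the mean of two independent experiments.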

[2] = target: Serine/threonine-protein kinase SIK3 (Homo sapiens) (UniProt Q9Y2K2); assay: Inhibition of recombinant human SIK3 (1 to 307 residues) at 1 uM using KKKVSRSGLYRSPSMPENLNRPR as substrate incubated for 40 mins in presence of [gamma-33P]-ATP by scintillation counting method relative to control
[3] = target: Serine/threonine-protein kinase Nek2 (Homo sapiens) (UniProt P51955); assay: Inhibition of recombinant human full length NEK2 at 1 uM using myelin basic protein as substrate incubated for 40 mins in presence of [gamma-33P]-ATP by scintillation counting method relative to control
[4] = system: SiHa; assay: Induction of apoptosis in human SiHa cells assessed as increase in late apoptotic cells at 20 to 40 nM incubated for 48 hrs by annexin V FITC and propidium iodide staining based flow cytometry; assay type: functional, cell-based
How it was run: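 Annexin V-FITC/PI double staining with flow-cytometric readout. MDA-MB-231, T-47D, SiHa and HeLa cells were treated with graded concentrations for 48 h. MDA-MB-231 and T-47D were grown in DMEM and SiHa in 1640 medium, each with 10% FBS and 1% penicillin/streptomycin at 37°C under 5% CO2. Early- and late-stage apoptotic fractions were scored.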

[5] = system: HeLa; assay: Induction of cell cycle arrest in human HeLa cells assessed as accumulation in G2/M phase at 40 to 80 nM incubated for 36 hrs by propidium iodide staining based flow cytometry; assay type: functional
How it was run: (§1)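 Cells were treated with graded concentrations for 36 h, then fixed overnight in 70% ice-cold ethanol at 4°C and resuspended in PBS. Staining used 50 µg/ml PI plus 5 µg/ml RNase at 37°C for 30 min. DNA content was analysed by FACS to give G0/G1, S and G2/M fractions.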

[6] = target: Myosin light chain kinase, smooth muscle (Homo sapiens) (UniProt Q15746); assay: Inhibition of recombinant human MLCK (1425 to 1771 residues) at 1 uM using KKLNRTLSFAEPG as substrate incubated for 40 mins in presence of [gamma-33P]-ATP by scintillation counting method relative to control
[7] = system: T47D; assay: Inhibition of colony formation in human T47D cells at 20 to 40 nM incubated for 5 days by crystal violet staining based light microscopy; assay type: functional, cell-based
How it was run: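 MDA-MB-231, T-47D, SiHa and HeLa cells seeded at 4×10^3/well and cultured with varying concentrations of drug or vehicle for 5 days. Fixed in 20% methanol, stained with 0.5% crystal violet, photographed under light microscopy. DMEM (T-47D) with 10% FBS, 37°C, 5% CO2.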

[8] = target: cAMP-dependent protein kinase catalytic subunit PRKX (Homo sapiens) (UniProt P51817); assay: Inhibition of recombinant human full length PrKX at 1 uM using RRRLSFAEPG as substrate incubated for 40 mins in presence of [gamma-33P]-ATP by scintillation counting method relative to control
[9] = target: Wee1-like protein kinase (Homo sapiens) (UniProt P30291); assay: Inhibition of recombinant human WEE1 (214 to end residues) at 1 uM using LSNLYHQGKFLQTFCGSPLYRRR as substrate incubated for 40 mins in presence of [gamma-33P]-ATP by scintillation counting method relative to control
[10] = target: Serine/threonine-protein kinase TAO1 (Homo sapiens) (UniProt Q7L7X3); assay: Inhibition of recombinant human TAO1 (1 to 327 residues) at 1 uM using myelin basic protein as substrate incubated for 40 mins in presence of [gamma-33P]-ATP by scintillation counting method relative to control
[11] = target: Tyrosine-protein kinase Fyn (Homo sapiens) (UniProt P06241); assay: Inhibition of recombinant full length human FYN at 1 uM using KVEKIGEGTYGVVYK as substrate incubated for 40 mins in presence of [gamma-33P]-ATP by scintillation counting method relative to control
How it was run: (§2)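 Kinase panel profiling at 1 μM performed by Eurofins KinaseProfiler; percent inhibition reported as mean of two independent experiments.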

[12] = system: SiHa; assay: Antitumor activity against human SiHa cells xenografted in orally dosed NOD/SCID BALB/c mouse assessed as reduction in Ki67 expression measured after 21 days by hematoxylin and eosin staining based immunohistochemistry; assay type: functional, organism-based
How it was run: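 Female NOD/SCID Balb/c mice, 6–8 weeks old, received 2×10^6 SiHa cells subcutaneously in the right flank. Once tumors reached 100 mm³, mice were randomized, 5 per group, and gavaged once daily for 21 days. Formalin-fixed, paraffin-embedded tumor sections were stained with Ki67 or CD31 antibody (1:100, 4 °C overnight), then biotin secondary and ABC-peroxidase/DAB, with hematoxylin counterstain.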

[13] = target: Serine/threonine-protein kinase ULK3 (Homo sapiens) (UniProt Q6PHR2); assay: Inhibition of recombinant human full length ULK3 at 1 uM using casein as substrate incubated for 40 mins in presence of [gamma-33P]-ATP by scintillation counting method relative to control
[14] = target: Serine/threonine-protein kinase PLK3 (Homo sapiens) (UniProt Q9H4B4); assay: Inhibition of recombinant human PLK3 (19 to 301 residues) at 1 uM using casein as substrate incubated for 40 mins in presence of [gamma-33P]-ATP by scintillation counting method relative to control
[15] = system: T47D; assay: Induction of cell cycle arrest in human T47D cells assessed as decrease in cell accumulation in S phase at 20 to 40 nM incubated for 36 hrs by propidium iodide staining based flow cytometry; assay type: functional; how it was run: as §1
[16] = target: LIM domain kinase 2 (Homo sapiens) (UniProt P53671); assay: Inhibition of recombinant human LIMK2 at 1 uM incubated for 40 mins in presence of [gamma-33P]-ATP by scintillation counting method relative to control
[17] = target: 5'-AMP-activated protein kinase catalytic subunit alpha-1 (Homo sapiens) (UniProt Q13131); assay: Inhibition of recombinant full length human AMPKalpha1 at 1 uM using AMARAASAAALAR as substrate incubated for 40 mins in presence of [gamma-33P]-ATP by scintillation counting method relative to control; how it was run: as §2
[18] = target: Serine/threonine-protein kinase 10 (Homo sapiens) (UniProt O94804); assay: Inhibition of recombinant human LOK (1 to 348 residues) at 1 uM using RLGRDKYKTLRQIRQ as substrate incubated for 40 mins in presence of [gamma-33P]-ATP by scintillation counting method relative to control
[19] = target: Vascular endothelial growth factor receptor 2 (Homo sapiens, UniProt P35968); assay: Inhibition of VEGFR2 in HUVEC cells assessed as reduction in STAT3 phosphorylation at 20 to 40 nM incubated for 48 hrs by Western blot analysis; assay type: cell-based
How it was run: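 HUVECs were maintained in 1640 medium with 10% FBS. They were treated with graded concentrations for 48 h, PBS-washed and lysed in RIPA buffer. Immunoblots were probed for total and phospho VEGFR2, STAT3, Akt, Erk1 and Src, each at 1:1000. β-actin served as loading control.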

LIM domain kinase 2 (Homo sapiens), sequence (P53671 whole entry, looked up, the tested form may be a part): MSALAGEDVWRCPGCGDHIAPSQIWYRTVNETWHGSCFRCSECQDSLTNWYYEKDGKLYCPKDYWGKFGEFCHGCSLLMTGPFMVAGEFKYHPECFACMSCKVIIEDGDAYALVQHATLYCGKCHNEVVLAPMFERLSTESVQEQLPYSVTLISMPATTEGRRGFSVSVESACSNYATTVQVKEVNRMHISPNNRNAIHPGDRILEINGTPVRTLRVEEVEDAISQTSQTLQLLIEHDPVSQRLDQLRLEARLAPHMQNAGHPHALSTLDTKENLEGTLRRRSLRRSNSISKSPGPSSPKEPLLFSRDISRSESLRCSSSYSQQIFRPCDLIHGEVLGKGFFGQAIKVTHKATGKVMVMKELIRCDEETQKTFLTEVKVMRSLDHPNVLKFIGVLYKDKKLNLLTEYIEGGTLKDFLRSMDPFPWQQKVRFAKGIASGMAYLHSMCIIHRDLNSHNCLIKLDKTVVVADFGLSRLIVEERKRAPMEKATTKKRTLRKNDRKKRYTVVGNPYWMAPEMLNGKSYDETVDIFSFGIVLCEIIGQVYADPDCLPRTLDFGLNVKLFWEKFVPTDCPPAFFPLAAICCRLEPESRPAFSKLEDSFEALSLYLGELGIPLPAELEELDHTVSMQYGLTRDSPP
cAMP-dependent protein kinase catalytic subunit PRKX (Homo sapiens), sequence (P51817 whole entry): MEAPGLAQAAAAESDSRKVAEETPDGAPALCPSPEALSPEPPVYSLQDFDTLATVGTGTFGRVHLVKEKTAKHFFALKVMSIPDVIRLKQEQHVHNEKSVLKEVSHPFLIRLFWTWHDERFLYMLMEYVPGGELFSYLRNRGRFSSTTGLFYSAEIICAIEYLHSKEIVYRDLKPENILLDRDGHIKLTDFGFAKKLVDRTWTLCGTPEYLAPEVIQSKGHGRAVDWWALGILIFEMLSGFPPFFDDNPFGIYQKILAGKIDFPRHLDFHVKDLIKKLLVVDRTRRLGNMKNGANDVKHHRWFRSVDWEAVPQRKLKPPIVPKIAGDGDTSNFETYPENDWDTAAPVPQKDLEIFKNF
Casein kinase I isoform gamma-3 (Homo sapiens), sequence (Q9Y6M4 whole entry, looked up, the tested form may be a part, canonical isoform): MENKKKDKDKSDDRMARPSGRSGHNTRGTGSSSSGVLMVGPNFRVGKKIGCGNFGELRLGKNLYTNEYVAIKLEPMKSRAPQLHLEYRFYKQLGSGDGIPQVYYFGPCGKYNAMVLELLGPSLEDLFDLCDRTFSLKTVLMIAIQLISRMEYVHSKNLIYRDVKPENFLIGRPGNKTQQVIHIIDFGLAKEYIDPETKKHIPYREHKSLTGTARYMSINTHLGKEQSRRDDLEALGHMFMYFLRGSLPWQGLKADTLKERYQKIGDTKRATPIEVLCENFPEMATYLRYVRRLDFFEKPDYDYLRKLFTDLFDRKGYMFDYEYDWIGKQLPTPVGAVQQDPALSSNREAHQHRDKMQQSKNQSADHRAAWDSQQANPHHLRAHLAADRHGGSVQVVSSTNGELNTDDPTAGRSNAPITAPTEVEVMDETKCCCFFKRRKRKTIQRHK
Wee1-like protein kinase (Homo sapiens), sequence (P30291 whole entry, looked up, the tested form may be a part): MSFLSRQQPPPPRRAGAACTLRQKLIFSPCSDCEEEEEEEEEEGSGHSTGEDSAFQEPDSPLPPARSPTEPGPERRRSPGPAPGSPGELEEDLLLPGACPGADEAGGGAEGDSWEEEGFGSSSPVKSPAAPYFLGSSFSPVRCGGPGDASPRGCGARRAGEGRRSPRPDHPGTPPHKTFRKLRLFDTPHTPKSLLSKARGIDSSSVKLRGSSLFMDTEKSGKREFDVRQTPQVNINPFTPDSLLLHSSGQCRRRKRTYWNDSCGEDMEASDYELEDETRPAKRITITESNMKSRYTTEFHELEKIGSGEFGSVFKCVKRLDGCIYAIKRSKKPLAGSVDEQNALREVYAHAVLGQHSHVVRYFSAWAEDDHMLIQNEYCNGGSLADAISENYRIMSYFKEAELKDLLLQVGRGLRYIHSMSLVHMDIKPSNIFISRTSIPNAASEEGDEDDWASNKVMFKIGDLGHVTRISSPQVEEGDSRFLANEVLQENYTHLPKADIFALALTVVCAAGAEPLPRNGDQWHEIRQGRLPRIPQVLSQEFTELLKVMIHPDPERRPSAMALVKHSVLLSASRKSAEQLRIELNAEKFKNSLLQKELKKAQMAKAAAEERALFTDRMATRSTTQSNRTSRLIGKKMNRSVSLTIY
Vascular endothelial growth factor receptor 2, sequence (P35968 whole entry): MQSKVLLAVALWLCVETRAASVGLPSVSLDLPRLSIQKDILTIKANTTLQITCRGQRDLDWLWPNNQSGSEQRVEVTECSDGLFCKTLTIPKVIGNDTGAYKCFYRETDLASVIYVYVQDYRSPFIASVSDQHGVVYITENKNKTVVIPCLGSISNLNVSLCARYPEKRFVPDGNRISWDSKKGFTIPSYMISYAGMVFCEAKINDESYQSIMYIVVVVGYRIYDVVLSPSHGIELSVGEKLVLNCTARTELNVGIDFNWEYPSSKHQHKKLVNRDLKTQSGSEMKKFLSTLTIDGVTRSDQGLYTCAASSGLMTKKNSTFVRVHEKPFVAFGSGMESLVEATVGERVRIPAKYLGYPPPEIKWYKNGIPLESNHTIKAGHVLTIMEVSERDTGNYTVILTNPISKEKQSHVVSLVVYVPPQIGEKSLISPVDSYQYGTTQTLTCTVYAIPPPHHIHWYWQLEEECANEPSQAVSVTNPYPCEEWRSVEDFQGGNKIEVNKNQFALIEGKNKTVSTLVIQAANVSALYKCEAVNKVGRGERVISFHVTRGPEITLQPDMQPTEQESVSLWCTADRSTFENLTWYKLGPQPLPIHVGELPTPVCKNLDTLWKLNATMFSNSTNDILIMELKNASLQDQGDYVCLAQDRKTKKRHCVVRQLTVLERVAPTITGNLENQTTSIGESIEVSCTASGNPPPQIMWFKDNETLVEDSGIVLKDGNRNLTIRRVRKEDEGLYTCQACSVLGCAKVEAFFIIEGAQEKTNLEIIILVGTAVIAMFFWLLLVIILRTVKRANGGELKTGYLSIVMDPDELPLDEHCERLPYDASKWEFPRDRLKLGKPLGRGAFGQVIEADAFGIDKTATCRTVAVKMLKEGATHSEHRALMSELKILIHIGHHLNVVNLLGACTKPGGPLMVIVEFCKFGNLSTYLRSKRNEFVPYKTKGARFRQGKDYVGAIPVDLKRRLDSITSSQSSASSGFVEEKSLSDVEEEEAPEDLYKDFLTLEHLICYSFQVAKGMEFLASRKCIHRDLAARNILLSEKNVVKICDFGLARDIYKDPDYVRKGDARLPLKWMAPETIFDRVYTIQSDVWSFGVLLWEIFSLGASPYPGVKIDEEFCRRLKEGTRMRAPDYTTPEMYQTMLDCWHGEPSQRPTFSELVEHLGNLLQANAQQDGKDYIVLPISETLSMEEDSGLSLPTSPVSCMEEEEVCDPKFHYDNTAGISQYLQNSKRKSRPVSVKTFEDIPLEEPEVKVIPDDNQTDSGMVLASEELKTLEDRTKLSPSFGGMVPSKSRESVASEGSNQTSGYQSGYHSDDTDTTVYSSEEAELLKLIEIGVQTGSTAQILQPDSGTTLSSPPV
Serine/threonine-protein kinase SIK3 (Homo sapiens), sequence (Q9Y2K2 whole entry, looked up, the tested form may be a part): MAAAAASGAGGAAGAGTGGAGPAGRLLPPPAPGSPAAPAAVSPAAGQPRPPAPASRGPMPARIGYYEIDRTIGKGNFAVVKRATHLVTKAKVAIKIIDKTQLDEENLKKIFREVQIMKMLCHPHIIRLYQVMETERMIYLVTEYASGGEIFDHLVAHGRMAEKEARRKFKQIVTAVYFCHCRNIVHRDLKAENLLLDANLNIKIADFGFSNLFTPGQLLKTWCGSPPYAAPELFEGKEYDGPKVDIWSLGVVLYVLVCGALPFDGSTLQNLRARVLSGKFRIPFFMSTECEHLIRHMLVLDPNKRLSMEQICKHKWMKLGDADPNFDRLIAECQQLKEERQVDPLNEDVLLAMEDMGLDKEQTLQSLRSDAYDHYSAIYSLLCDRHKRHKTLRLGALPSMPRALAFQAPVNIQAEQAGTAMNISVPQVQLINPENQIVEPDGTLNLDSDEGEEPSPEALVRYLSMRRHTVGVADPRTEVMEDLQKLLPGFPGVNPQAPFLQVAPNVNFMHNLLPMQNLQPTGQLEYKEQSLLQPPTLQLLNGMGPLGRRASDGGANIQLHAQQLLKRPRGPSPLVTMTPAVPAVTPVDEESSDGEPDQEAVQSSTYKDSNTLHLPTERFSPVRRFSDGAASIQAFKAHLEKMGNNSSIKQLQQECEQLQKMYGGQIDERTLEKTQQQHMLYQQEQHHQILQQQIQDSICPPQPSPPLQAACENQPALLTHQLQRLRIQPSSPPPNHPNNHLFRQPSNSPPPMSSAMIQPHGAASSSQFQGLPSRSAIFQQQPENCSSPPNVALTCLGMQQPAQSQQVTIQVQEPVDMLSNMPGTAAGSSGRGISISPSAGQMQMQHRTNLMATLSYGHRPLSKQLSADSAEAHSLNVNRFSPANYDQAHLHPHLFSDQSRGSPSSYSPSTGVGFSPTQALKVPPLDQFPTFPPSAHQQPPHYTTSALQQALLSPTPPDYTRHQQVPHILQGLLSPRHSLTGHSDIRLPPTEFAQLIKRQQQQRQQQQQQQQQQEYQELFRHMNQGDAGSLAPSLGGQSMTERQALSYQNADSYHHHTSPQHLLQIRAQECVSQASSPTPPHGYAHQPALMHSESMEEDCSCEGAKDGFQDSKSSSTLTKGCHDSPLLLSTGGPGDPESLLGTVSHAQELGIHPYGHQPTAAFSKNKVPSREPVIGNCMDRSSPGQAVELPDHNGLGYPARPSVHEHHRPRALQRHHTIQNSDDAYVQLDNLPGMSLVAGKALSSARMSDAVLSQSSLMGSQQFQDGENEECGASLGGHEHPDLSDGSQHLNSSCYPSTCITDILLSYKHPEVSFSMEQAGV

Q: How did the inhibition [1] turn out when `Cc1ccc(NC(=O)C2(C(=O)Nc3ccc(Nc4ncc(F)c(-c5cc(F)c6nc(C)n(C(C)C)c6c5)n4)cc3)CC2)cc1` was run?
A: 0%

Q: What about the inhibition [2] of the same compound?
A: 43%

Q: And the inhibition [3]?
A: 57%

Q: And the Activity [4]?
A: Active

Q: What about the Activity [5] of the same compound?
A: Active

Q: What about the inhibition [6] of the same compound?
A: 21%

Q: And the inhibition [7]?
A: Active

Q: And the inhibition [8]?
A: 43%

Q: And the inhibition [9]?
A: 5%

Q: What about the inhibition [10] of the same compound?
A: 2%

Q: What about the inhibition [11] of the same compound?
A: 32%

Q: What about the inhibition [12] of the same compound?
A: Dose-dependent effect

Q: And the inhibition [13]?
A: 37%

Q: And the inhibition [14]?
A: 36%

Q: And the Activity [15]?
A: Active

Q: What about the inhibition [16] of the same compound?
A: 42%

Q: And the inhibition [17]?
A: 40%

Q: What about the inhibition [18] of the same compound?
A: 93%

Q: What about the inhibition [19] of the same compound?
A: Active
